# Source: ChEMBL document CHEMBL1255259, “Phosphorothioate-modified oligodeoxynucleotides inhibit human cytomegalovirus replication by blocking virus entry” (Antimicrob Agents Chemother, 2008)
# Active and inactive are the calls of the source. No cut-off for these calls is given here.
# Columns and labels:
# [1] = tested on: Human betaherpesvirus 5; assay: Antimicrobial activity against Human cytomegalovirus AD169 infected in HELF assessed as inhibition of viral replication at 0.1 uM measured after 6 days post-infection; type: functional, organism-based
# [2] = Cytotoxicity against HELF assessed as cell viability by MTT assay after 6 days at <=10 uM; type: cell-based; details: human, 144 h
# In short: (§1)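 HELF exposed to rising ODN concentrations (up to 10 μM) for 6 days; viable cells measured by MTT. CC50 taken as concentration that cuts viability to 50%.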
# [3] = tested on: Human betaherpesvirus 5; assay: Antimicrobial activity against 0.1 uM compound pretreated Human cytomegalovirus AD169 infected in HELF assessed as reduction in viral titer 37 degC; type: functional, organism-based
# In short: (§2)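 HCMV AD169 (10^4 PFU) incubated with ODN at 0.1 μM at 4 or 37°C for various times; samples then diluted to bring ODN below an antivirally active level; residual infectivity titrated by plaque assay on HELF. Means ± SD of three independent experiments.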
# [4] = tested on: unidentified adenovirus; assay: Antimicrobial activity against unidentified adenovirus infected in compound pretreated HELF assessed as inhibition of viral replication; type: functional, organism-based
# In short: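 HELF pretreated 1 h with ODN (0.1 or 1 μM), infected with an adenovirus clinical isolate (MOI 1); ODN kept after 2 h adsorption. Harvest at 4 days p.i., sonication, plaque titration on HELF. Means ± SD, three experiments.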
# [5] = tested on: Human alphaherpesvirus 1; assay: Antimicrobial activity against Human herpesvirus 1 infected in compound pretreated HELF assessed as inhibition of viral replication at 1 uM; type: functional, organism-based
# In short: (§3)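 HELF pretreated with ODN (0.1 or 1 μM) 1 h before infection with a clinical HSV-1 isolate at MOI 0.1; ODN kept in medium after 2 h adsorption. Harvest at 48 h p.i., sonication, plaque titration on Vero cells. Means ± SD of three independent experiments.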
# [6] = tested on: Human betaherpesvirus 5; assay: Antimicrobial activity against Human cytomegalovirus AD169 infected in 0.1 uM compound pretreated HELF assessed as inhibition of viral replication measured after 6 days post-infection; type: functional, organism-based
# In short: (§4)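 HELF pretreated with ODN 1 h before infection with HCMV AD169 (MOI 1); ODN kept in medium after 2 h adsorption at 37°C. At 6 days p.i., cells plus supernatants sonicated and titrated by plaque assay on HELF; plaques counted microscopically, expressed as PFU/ml (log10) or % of control. IC50/IC90 by linear regression; duplicate wells, three independent experiments, means ± SD.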
# [7] = Cytotoxicity against HELF assessed as cell viability after 6 days by MTT assay; type: cell-based; details: human, HELF cells; in short: as §1
# [8] = tested on: Human betaherpesvirus 5; assay: Antimicrobial activity against Human cytomegalovirus AD169 infected in 1 uM compound pretreated HELF assessed as inhibition of viral replication measured after 6 days post-infection; type: functional, organism-based; in short: as §4
# [9] = tested on: Human betaherpesvirus 5; assay: Antimicrobial activity against Human cytomegalovirus AD169 infected in HELF assessed as inhibition of viral replication at 1 uM measured after 6 days post-infection; type: functional, organism-based
# [10] = tested on: Human alphaherpesvirus 1; assay: Antimicrobial activity against Human herpesvirus 1 infected in compound pretreated HELF assessed as inhibition of viral replication at 0.1 uM; type: functional, organism-based; in short: as §3
# [11] = tested on: Human betaherpesvirus 5; assay: Antimicrobial activity against 0.1 uM compound pretreated Human cytomegalovirus AD169 infected in HELF assessed as reduction in viral titer at 4 degC; type: functional, organism-based; in short: as §2
# [12] = tested on: Human betaherpesvirus 5; assay: Antimicrobial activity against Human cytomegalovirus TB40 expressing EGPF tagged UL32 infected in HELF assessed as inhibition of inhibition of viral adsorption at 0.1 uM after 2 hrs by fluorescence microscopy; type: functional, organism-based
# In short: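 Prechilled HELF on coverslips exposed to ODN (0.1 μM) or heparin (30 μg/ml) 1 h at 4°C, then infected with HCMV TB40 UL32-EGFP (MOI 20) 2 h at 4°C to permit attachment only. Washed in ice-cold PBS, fixed in 4% formaldehyde, propidium iodide counterstain; green virions imaged by confocal fluorescence microscopy. Done twice.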
# [13] = tested on: Vesicular stomatitis Indiana virus; assay: Antimicrobial activity against Vesicular stomatitis Indiana virus infected in compound pretreated HELF assessed as inhibition of viral replication; type: functional, organism-based
# In short: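 HELFs exposed to ODN (0.1 or 1 μM) for 1 h, then infected with VSV serotype Indiana at MOI 1 (2 h adsorption, 37°C). ODN kept in the medium until 48 h p.i. Cells and supernatants were pooled, sonicated and titrated by plaque assay on HELFs. Data are means ± standard deviations of three independent experiments, duplicate wells.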
# [14] = tested on: Human betaherpesvirus 5; assay: Antimicrobial activity against Human cytomegalovirus AD169 infected in compound pretreated HELF assessed as inhibition of viral replication measured after 6 days post-infection; type: functional, organism-based; details: Human betaherpesvirus 5, AD169, HELF; in short: as §4
smiles,measurement,setting,value
Cc1cn([C@H]2C[C@H](OP(O)(O)=S)[C@@H](COP(O)(=S)O[C@H]3C[C@H](n4cc(C)c(=O)[nH]c4=O)O[C@@H]3COP(O)(=S)O[C@H]3[C@@H](O)[C@H](n4cnc5c(=O)[nH]c(N)nc54)O[C@@H]3COP(O)(=S)O[C@H]3[C@@H](O)[C@H](n4ccc(N)nc4=O)O[C@@H]3COP(O)(=S)O[C@H]3C[C@H](n4cc(C)c(=O)[nH]c4=O)O[C@@H]3COP(O)(=S)O[C@H]3[C@@H](O)[C@H](n4cnc5c(=O)[nH]c(N)nc54)O[C@@H]3COP(O)(=S)O[C@H]3C[C@H](n4cc(C)c(=O)[nH]c4=O)O[C@@H]3COP(O)(=S)O[C@H]3C[C@H](n4cc(C)c(=O)[nH]c4=O)O[C@@H]3COP(O)(=S)O[C@H]3C[C@H](n4cc(C)c(=O)[nH]c4=O)O[C@@H]3COP(O)(=S)O[C@H]3C[C@H](n4cc(C)c(=O)[nH]c4=O)O[C@@H]3COP(O)(=S)O[C@H]3[C@@H](O)[C@H](n4cnc5c(=O)[nH]c(N)nc54)O[C@@H]3COP(O)(=S)O[C@H]3[C@@H](O)[C@H](n4ccc(N)nc4=O)O[C@@H]3COP(O)(=S)O[C@H]3C[C@H](n4cc(C)c(=O)[nH]c4=O)O[C@@H]3COP(O)(=S)O[C@H]3[C@@H](O)[C@H](n4cnc5c(=O)[nH]c(N)nc54)O[C@@H]3COP(O)(=S)O[C@H]3C[C@H](n4cc(C)c(=O)[nH]c4=O)O[C@@H]3COP(O)(=S)O[C@H]3C[C@H](n4cc(C)c(=O)[nH]c4=O)O[C@@H]3COP(O)(=S)O[C@H]3[C@@H](O)[C@H](n4cnc5c(=O)[nH]c(N)nc54)O[C@@H]3COP(O)(=S)O[C@H]3[C@@H](O)[C@H](n4ccc(N)nc4=O)O[C@@H]3COP(O)(=S)O[C@H]3C[C@H](n4cc(C)c(=O)[nH]c4=O)O[C@@H]3COP(O)(=S)O[C@H]3[C@@H](O)[C@H](n4cnc5c(=O)[nH]c(N)nc54)O[C@@H]3COP(O)(=S)O[C@H]3[C@@H](O)[C@H](n4ccc(N)nc4=O)O[C@@H]3COP(O)(=S)O[C@H]3C[C@H](n4cc(C)c(=O)[nH]c4=O)O[C@@H]3CO)O2)c(=O)[nH]c1=O (stereo not given in full),inhibition,[1],inactive
same,Activity,[2],Non-toxic
same,inhibition,[3],inactive
same,inhibition,[4],inactive
same,inhibition,[5],inactive
same,inhibition,[6],Active
same,CC50 at 144 h,[7],> 10 µM
same,inhibition,[8],Active
same,inhibition,[9],inactive
same,inhibition,[10],inactive
same,inhibition,[11],inactive
same,inhibition,[12],inactive
same,inhibition,[13],inactive
same,IC50,[14],0.2 µM
same,IC90,[14],4 µM
